Data taken from paper PMC5869691 (Organic letters, 2018).
In brackets after ≈: the same amount, converted by molar mass.

Legend:
bacterial membranes = assay: SYTOX uptake assay; assay type: cell-based; conditions: SYTOX fluorescence; positive control 12,3,2,3,12
Procedure, shortened: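 All synthetic test compounds were run in a SYTOX uptake assay for membrane damage in S. aureus cells. Uptake was scored qualitatively as positive or negative.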

S. aureus = assay: minimum inhibitory concentration; assay type: cell-based, Staphylococcus aureus
Procedure, shortened: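 Each synthetic test compound was tested against S. aureus SH1000, with USA300 and ATCC33591 as additional strains. MIC was read in both iron-rich medium (IRM) and iron-depleted medium (IDM), and values are given in μM. Vancomycin was the positive control run in parallel.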

## CC(=O)[C@H](C)C[C@@H](C)C[C@H](C)CC[C@@H](O)C[C@@H](O)[C@@H](CC(C)C)[C@@H](O)c1cc(O)cc(O)c1 [Baulamycin B, baulamycin B]
Bacterial membranes
  membrane disruption (SYTOX uptake): exception
S. aureus
  MIC against S. aureus: 500 µM (≈ 233 µg/mL)

## CCC(=O)[C@H](C)C[C@@H](C)C[C@H](C)CC[C@@H](O)C[C@@H](O)[C@@H](CC(C)C)[C@@H](O)c1cc(O)cc(O)c1 [Baulamycin A, baulamycin A]
Bacterial membranes
  membrane disruption (SYTOX uptake): tested positive for membrane disruption
